Experimental data taken from ChEMBL document CHEMBL1139095, “Butyl 2-(4-[1.1'-biphenyl]-4-yl-1H-imidazol-2-yl)ethylcarbamate, a potent sodium channel blocker for the treatment of neuropathic pain” (Bioorg Med Chem Lett, 2007).
Active and inactive are the calls of the source.

Experiments:
[1] = Displacement of [3H]BTX from sodium channel in rat cerebral cortex synaptosomal membrane; assay type: tissue-based
SH-SY5Y = test: Cytoprotection against vetratridine-induced cytotoxicity in human SH-SY5Y cells; assay type: functional, cell-based
How it was run: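 SH-SY5Y neuroblastoma cells were seeded 24 h ahead and pre-incubated 20 min with compound. They were then exposed 3 h to veratridine plus 1 mM ouabain, and the medium was swapped for 10% alamar blue for 18–24 h. Absorbance was read at 570/620. Percent cell injury was calculated from blank-corrected OD. IC50 (concentration halving injury) was extrapolated from dose–response graphs; triplicate means, two experiments.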

Rattus norvegicus [2] = test: Antihyperalgesic effect in carrageenan-induced rat hyperalgesia model at 10 mg/kg, ip; assay type: functional, organism-based; set-up: dose 10 mg/kg
How it was run: (§1)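 Compound or vehicle was given ip 30 min before paw withdrawal threshold was measured to mechanical stimulus (Randall–Selitto). Carrageenan model: inflamed versus contralateral paw. CCI model: injured versus non-injured paw. Groups of n = 4–6 were compared with vehicle by two-sided Student/Dunnett test; mean ± SEM.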

Rattus norvegicus [3] = test: Protective activity against chronic constriction injury-induced rat neuropathic pain model at 30 mg/kg, ip; assay type: functional, organism-based; set-up: dose 30 mg/kg; how it was run: as §1
Rattus norvegicus [4] = test: Antihyperalgesic effect in carrageenan-induced rat hyperalgesia model at 30 mg/kg, ip; assay type: functional, organism-based; set-up: dose 30 mg/kg; how it was run: as §1

SMILES | IC50 [1] | IC50 (SH-SY5Y) | also measured
CCCCOC(=O)NCCc1nc(-c2ccc(CCC)cc2)c[nH]1 | 62 nM | 3990 nM | –
CCCCOC(=O)NCCc1nc(-c2ccc(Br)cc2)c[nH]1 | 210 nM | 900 nM | –
COC(=O)NCCc1nc(-c2ccc(-c3ccccc3)cc2)c[nH]1 | 282 nM | – | –
CC(C)(C)OC(=O)NCCCc1nc(-c2ccc(-c3ccccc3)cc2)c[nH]1 | 184 nM | – | –
CC(C)(C)COC(=O)NCCc1nc(-c2ccc(-c3ccccc3)cc2)c[nH]1 | 372 nM | – | –
CC(C)(C)OC(=O)NCc1nc(-c2ccc(-c3ccccc3)cc2)c[nH]1 | 144 nM | – | –
CCOC(=O)NCCc1nc(-c2ccc(-c3ccccc3)cc2)c[nH]1 | 71 nM | – | –
CCCCOC(=O)NCCc1nc(-c2ccc(C(F)(F)F)cc2)c[nH]1 | 453 nM | – | –
CC(C)(C)OC(=O)NCCc1nc(-c2ccc(-c3ccccc3)cc2)c[nH]1 | 64 nM | – | –
CCCCOC(=O)NCCc1nc(-c2ccc(CC(C)C)cc2)c[nH]1 | 41 nM | 750 nM | –
CCCCOC(=O)NCCc1nc(-c2ccc(F)cc2)c[nH]1 | 1000 nM | – | –
CCCOC(=O)NCCc1nc(-c2ccc(-c3ccccc3)cc2)c[nH]1 | 86 nM | – | –
O=C(NCCc1nc(-c2ccc(-c3ccccc3)cc2)c[nH]1)OC1CCCC1 | 52 nM | 870 nM | –
CCCCOC(=O)NCCc1nc(-c2ccc(CC)cc2)c[nH]1 | 96 nM | 3220 nM | –

Stronger by IC50 [1], values ahead:

IC50 [1] | SMILES | IC50 (SH-SY5Y) | also measured
26 nM | CC(C)COC(=O)NCCc1nc(-c2ccc(-c3ccccc3)cc2)c[nH]1 | 610 nM | –
15 nM | CCCCCCOC(=O)NCCc1nc(-c2ccc(-c3ccccc3)cc2)c[nH]1 | 670 nM | –
26 nM | O=C(NCCc1nc(-c2ccc(-c3ccccc3)cc2)c[nH]1)OC1CCCCC1 | 650 nM | –
21 nM | O=C(NCCc1nc(-c2ccc(-c3ccccc3)cc2)c[nH]1)OCC1CCCCC1 | 700 nM | –
14 nM | CCCCOC(=O)NCCc1nc(-c2ccc(N3CCCC3)cc2)c[nH]1 | 1120 nM | –
7 nM | CCCCOC(=O)NCCc1nc(-c2ccc(C3CCCCC3)cc2)c[nH]1 | – | –
32 nM | CCCCOC(=O)NCCc1nc(-c2ccc(-c3ccccc3)cc2)c[nH]1 | 230 nM | Activity (Rattus norvegicus [2]): Active; Activity (Rattus norvegicus [3]): Active; Activity (Rattus norvegicus [4]): Active
